Experimental data from paper PMC6248884 (European journal of medicinal chemistry, 2018).
Where two headings read alike, the source gives them in different places. Square brackets hold non-standard residues; d marks the D form. Peptide text beside a SMILES is read from it. * marks the point of attachment. Dolaproine = CO[C@@H]([C@@H]1CCCN1)[C@@H](C)C(=O)O; Dil = CC[C@H](C)[C@H](NC)[C@@H](CC(=O)O)OC; X1 = C[C@@H](N*)[C@@H](O)c1ccccc1; NMeV = CN[C@H](C(=O)O)C(C)C

Legend:
[1] = target: ChT-L site of the proteasome; assay: Binding affinity to the ChT-L site of the proteasome; format: biochemical; settings: read-out: IC50, ChT-L site of the proteasome; proteasome source not stated
[2] = system: NCI-H460 cells; assay: Cytotoxicity assay to NCI-H460 human lung carcinoma cells; format: cell-based
[3] = target: human 20S proteasome ChT-L site (Homo sapiens, UniProt P20618+P28074); assay: Proteasome inhibition assay, chymotrypsin-like site, fluorogenic substrate; format: biochemical
Summary of the method: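 Human recombinant 20S proteasome, 3 µg/mL in buffer (100 mM Tris pH 7.5, 0.5 mM EDTA, 0.03% SDS), preincubated 30 min at 37 °C with test compound or 25% DMSO vehicle. Reaction started with site-selective AMC substrate (Suc-LLVY-AMC for ChT-L) and run 30 min at 37 °C. Eleven-point 3-fold series, 1.0 µM–[…] final, in triplicate. Fluorescence read at ex 365/em 450 nm; data scaled to internal controls; IC50 from four-parameter logistic fit.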

[4] = system: HCT116 cells; assay: Cytotoxicity to HCT116 colon adenocarcinoma cell line; format: cell-based
[5] = target: human 20S proteasome C-L site (Homo sapiens, UniProt P28072+Q99436); assay: Proteasome inhibition assay, caspase-like site, fluorogenic substrate; format: biochemical
[6] = target: human 20S proteasome T-L site (Homo sapiens, UniProt P49720+Q99436); assay: Proteasome inhibition assay, trypsin-like site, fluorogenic substrate; format: biochemical
[7] = system: SKBR3 cells (Her2+); assay: Cell proliferation assay; format: cell-based
[8] = system: MDA-MB-468 cells (Her2-); assay: Cell proliferation assay; format: cell-based
[9] = system: MDA-MB-231 cells (Her2-); assay: Cell proliferation assay; format: cell-based; settings: read-out: MDA-MB-231 IC50, Table 5
[10] = read-out: NCI-H460 IC50, Table 1, NCI-H460 cell line
[11] = Homo sapiens, NCI-H460, read-out: NCI-H460 IC50
[12] = Homo sapiens, HCT-116, read-out: HCT116 IC50
[13] = Homo sapiens, SK-BR-3, read-out: SKBR3 IC50
[14] = Homo sapiens, MDA-MB-468, read-out: MDA-MB-468 IC50

IC50 [3] | Compound | IC50 [2, 11] | IC50 [4, 12] | also measured
 | CC(C)CC(NC(=O)C(CCS(C)(=O)=O)NC(=O)C(NC(=O)CCCCCN)C(C)C)C(=O)C1(C)CO1 (centres unmarked) [Analogue 6] |  |  | IC50 [1]: 539 nM; IC50 [2, 10]: 860 nM
42.2 ± 5.4 nM | CCCCCC(=O)N[C@H](C(=O)N[C@@H](CCS(=O)(=O)CCN)C(=O)N[C@@H](CC(C)C)C(=O)[C@@]1(C)CO1)C(C)C [Analogue 7, N-((S)-1-(((S)-4-((2-aminoethyl)sulfonyl)-1-(((S)-4-methyl-1-((R)-2-methyloxiran-2-yl)-1oxopentan-2-yl)amino)-1-oxobutan-2-yl)amino)-3-methyl-1-oxobutan-2-yl)hexanamide] | 34 nM | 624 nM | 
14.2 ± 2.4 nM | CCCCCC(=O)N[C@H](C(=O)N[C@@H](CCS(=O)(=O)CCNC(=O)OC(C)(C)C)C(=O)N[C@@H](CC(C)C)C(=O)[C@@]1(C)CO1)C(C)C [Analogue 7-Boc, tert-Butyl (2-(((S)-3-((S)-2-hexanamido-3-methylbutanamido)-4-(((S)-4-methyl-1-((R)-2methyloxiran-2-yl)-1-oxopentan-2-yl)amino)-4-oxobutyl)sulfonyl)ethyl)carbamate] | 2.1 ± 0.16 nM | 4.8 ± 0.27 nM | 
 | CC(C)C[C@H](NC(=O)[C@H](CCS(=O)(=O)CCN)NC(=O)[C@H](Cc1ccccc1)NC(=O)Cc1ccccc1)C(=O)[C@@]1(C)CO1 [Analogue 8, (S)-4-((2-Aminoethyl)sulfonyl)-N-((S)-4-methyl-1-((R)-2-methyloxiran-2-yl)-1-oxopentan-2yl)-2-((S)-3-phenyl-2-(2-phenylacetamido)propanamido)butanamide] | 34.2 nM | 165 nM | 
 | CC(C)C[C@H](NC(=O)[C@H](CCS(=O)(=O)CCNC(=O)OC(C)(C)C)NC(=O)[C@H](Cc1ccccc1)NC(=O)Cc1ccccc1)C(=O)[C@@]1(C)CO1 [Analogue 8-Boc, tert-Butyl (2-(((S)-4-(((S)-4-methyl-1-((R)-2-methyloxiran-2-yl)-1-oxopentan-2-yl)amino)-4oxo-3-((S)-3-phenyl-2-(2-phenylacetamido)propanamido)butyl)sulfonyl)ethyl)carbamate] | 8.5 ± 1.2 nM | 4.8 ± 0.35 nM | 
 | CCCCCC(=O)N[C@H](C(=O)N[C@@H](CCS(=O)(=O)CCN)C(=O)N[C@@H](Cc1ccccc1)C(=O)[C@@]1(C)CO1)C(C)C [Analogue 9, N-((S)-1-(((S)-4-((2-Aminoethyl)sulfonyl)-1-(((S)-1-((R)-2-methyloxiran-2-yl)-1-oxo-3phenylpropan-2-yl)amino)-1-oxobutan-2-yl)amino)-3-methyl-1-oxobutan-2-yl)hexanamide] | 33.4 nM | 882 nM | 
 | CCCCCC(=O)N[C@H](C(=O)N[C@@H](CCS(=O)(=O)CCNC(=O)OC(C)(C)C)C(=O)N[C@@H](Cc1ccccc1)C(=O)[C@@]1(C)CO1)C(C)C [Analogue 9-Boc, tert-Butyl (2-(((S)-3-((S)-2-hexanamido-3-methylbutanamido)-4-(((S)-1-((R)-2methyloxiran-2-yl)-1-oxo-3-phenylpropan-2-yl)amino)-4oxobutyl)sulfonyl)ethyl)carbamate] | 2.6 ± 0.12 nM | 1.3 ± 0.2 nM | 
 | C[C@]1(C(=O)[C@H](Cc2ccccc2)NC(=O)[C@H](CCS(=O)(=O)CCN)NC(=O)[C@H](Cc2ccccc2)NC(=O)Cc2ccccc2)CO1 [Analogue 10, (S)-4-((2-Aminoethyl)sulfonyl)-N-((S)-1-((R)-2-methyloxiran-2-yl)-1-oxo-3-phenylpropan-2yl)-2-((S)-3-phenyl-2-(2-phenylacetamido)propanamido)butanamide] | 304 nM | 698 nM | 
 | CC(C)(C)OC(=O)NCCS(=O)(=O)CC[C@H](NC(=O)[C@H](Cc1ccccc1)NC(=O)Cc1ccccc1)C(=O)N[C@@H](Cc1ccccc1)C(=O)[C@@]1(C)CO1 [Analogue 10-Boc, tert-Butyl (2-(((S)-4-(((S)-1-((R)-2-methyloxiran-2-yl)-1-oxo-3-phenylpropan-2-yl)amino)-4oxo-3-((S)-3-phenyl-2-(2-phenylacetamido)propanamido)butyl)sulfonyl)ethyl)carbamate] | 21 ± 1.3 nM | 10.9 ± 0.98 nM | 
1.5 ± 0.2 nM | CCCCCC(=O)N[C@H](C(=O)N[C@@H](CCS(=O)(=O)c1ccc(N)cc1)C(=O)N[C@@H](CC(C)C)C(=O)[C@@]1(C)CO1)C(C)C [Analogue 13, N-((S)-1-(((S)-4-((4-Aminophenyl)sulfonyl)-1-(((S)-4-methyl-1-((R)-2-methyloxiran-2-yl)-1oxopentan-2-yl)amino)-1-oxobutan-2-yl)amino)-3-methyl-1-oxobutan-2-yl)hexanamide] | 1.8 ± 0.1 nM | 2.6 ± 0.2 nM | IC50 [5]: 540 nM; IC50 [6]: 14 nM; IC50 [7, 13]: 0.43 nM
 | CCCCCC(=O)N[C@H](C(=O)N[C@@H](CCS(=O)(=O)c1ccc(NC(=O)OC(C)(C)C)cc1)C(=O)N[C@@H](CC(C)C)C(=O)[C@@]1(C)CO1)C(C)C [Analogue 13-Boc, tert-Butyl (4-(((S)-3-((S)-2-hexanamido-3-methylbutanamido)-4-(((S)-4-methyl-1-((R)-2methyloxiran-2-yl)-1-oxopentan-2-yl)amino)-4-oxobutyl)sulfonyl)phenyl)carbamate] |  | 4.9 ± 0.1 nM | 
1.9 ± 0.1 nM | CCCCCC(=O)N[C@H](C(=O)N[C@@H](CCC(=O)N[C@@H](CC(C)C)C(=O)[C@@]1(C)CO1)C(=O)N[C@@H](CC(C)C)C(=O)[C@@]1(C)CO1)C(C)C [Analogue 14, (S)-2-((S)-2-Hexanamido-3-methylbutanamido)-N1,N5-bis((S)-4-methyl-1-((R)-2methyloxiran-2-yl)-1-oxopentan-2-yl)pentanediamide] | 5.4 ± 1 nM | 0.2 ± 0.1 nM | IC50 [5]: 150 nM; IC50 [6]: 98 nM
5.6 nM | CCCCCC(=O)N[C@@H](Cc1ccc(N)cc1)C(=O)N[C@@H](CCC(=O)N[C@@H](CC(C)C)C(=O)[C@@]1(C)CO1)C(=O)N[C@@H](CC(C)C)C(=O)[C@@]1(C)CO1 [Analogue 15, (S)-2-((S)-3-(4-Aminophenyl)-2-hexanamidopropanamido)-N1,N5-bis((S)-4-methyl-1-((R)2-methyloxiran-2-yl)-1-oxopentan-2-yl)pentanediamide] | 29.8 nM | 53 nM | IC50 [5]: > 1000 nM; IC50 [6]: 315 nM; IC50 [8, 14]: 30 nM; IC50 [7, 13]: 21 nM
90 ± 13 nM | CC(C)C[C@H](NC(=O)CC[C@H](NC(=O)[C@@H](NC(=O)Cc1ccc(N)cc1)C(C)C)C(=O)N[C@@H](CC(C)C)C(=O)[C@@]1(C)CO1)C(=O)[C@@]1(C)CO1 [Analogue 16, (S)-2-((S)-2-(2-(4-Aminophenyl)acetamido)-3-methylbutanamido)-N1,N5-bis((S)-4-methyl1-((R)-2-methyloxiran-2-yl)-1-oxopentan-2-yl)pentanediamide] | 25.3 nM | 45 nM | IC50 [5]: > 1000 nM; IC50 [6]: 71.5 nM; IC50 [8, 14]: 33 nM; IC50 [7, 13]: 25 nM
> 1000 nM | CCCCCC(=O)N[C@H](C(=O)N[C@@H](CCC(=O)N[C@@H](CC(C)C)C(=O)[C@@]1(C)CO1)C(=O)NC(CCS(=O)(=O)c1ccc(N)cc1)C(=O)OC)C(C)C (stereo partly drawn) [Analogue 17, Methyl 4-((4-aminophenyl)sulfonyl)-2-((S)-2-((S)-2-hexanamido-3-methylbutanamido)-5(((S)-4-methyl-1-((R)-2-methyloxiran-2-yl)-1-oxopentan-2-yl)amino)-5oxopentanamido)butanoate] | > 10000 nM | 5540 nM | IC50 [5]: > 1000 nM; IC50 [6]: > 1000 nM; IC50 [8, 14]: 1740 nM; IC50 [7, 13]: 2430 nM
 | CCCCCC(=O)NC(C(=O)NC(CCSC)C(=O)NC(CC(C)C)C(=O)C1(C)CO1)C(C)C (centres unmarked) [Analogue 21] |  |  | IC50 ([2]; read-out: NCI-H460 IC50, Table 2, NCI-H460 cell line): 27 ± 2.6 nM; IC50 ([4]; read-out: HCT116 IC50, Table 2, HCT116 cell line): 22 nM
 | CC[C@H](C)[C@@H]([C@@H](CC(=O)N1CCC[C@H]1[C@H](OC)[C@@H](C)C(=O)N[C@H](C)[C@@H](O)c1ccccc1)OC)N(C)C(=O)[C@@H](NC(=O)[C@@H](NC)C(C)C)C(C)C [MMAE, monomethyl auristatin E, reference compound] (H-[NMeV]V[Dil][Dolaproine]-X1) |  |  | IC50 ([8]; read-out: MDA-MB-468 IC50, Table 5, Her2- cell): 0.17 nM; IC50 ([7]; read-out: SKBR3 IC50, Table 5, Her2+ cell): 0.072 nM; IC50 [9]: 0.005 nM
 | CCCCCC(=O)N[C@H](C(=O)N[C@@H](CCS(C)(=O)=O)C(=O)N[C@@H](CC(C)C)C(=O)[C@@]1(C)CO1)C(C)C [carmaphycin B, reference compound] |  |  | IC50 [2, 10]: 6 nM
